Screening data (PubChem BioAssay)
FXIIa inh – blocks human coagulation factor XIIa protease activity; purified FXIIa, Boc-QGR-AMC fluorogenic substrate, 2 h; AID 800; inhibition, % at 5 µM; P00748; 220,000 tested, 0.3% active; in the data active means inhibition above about 40%;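 further: 0% = enzyme with no compound and 100% = blank without enzyme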
Target sequence (P00748 20-372 limits assumed): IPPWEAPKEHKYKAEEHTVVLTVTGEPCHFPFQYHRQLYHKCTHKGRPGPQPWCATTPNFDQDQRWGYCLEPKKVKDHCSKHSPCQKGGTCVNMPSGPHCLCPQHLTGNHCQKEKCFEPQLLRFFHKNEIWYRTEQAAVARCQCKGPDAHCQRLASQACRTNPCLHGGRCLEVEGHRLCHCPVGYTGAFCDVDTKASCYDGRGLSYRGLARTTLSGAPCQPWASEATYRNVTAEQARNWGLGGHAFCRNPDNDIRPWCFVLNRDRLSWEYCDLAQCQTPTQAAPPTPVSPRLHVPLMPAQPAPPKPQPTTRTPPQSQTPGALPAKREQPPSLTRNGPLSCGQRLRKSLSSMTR
Target sequence (P00748 373-615 limits assumed): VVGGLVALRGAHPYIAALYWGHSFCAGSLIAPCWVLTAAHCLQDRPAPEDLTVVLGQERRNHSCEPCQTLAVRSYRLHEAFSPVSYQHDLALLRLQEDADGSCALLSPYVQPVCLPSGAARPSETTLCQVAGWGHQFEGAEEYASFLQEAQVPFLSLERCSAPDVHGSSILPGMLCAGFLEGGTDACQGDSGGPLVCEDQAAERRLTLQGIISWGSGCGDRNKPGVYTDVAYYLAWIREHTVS
FXIa inh – blocks human coagulation factor XIa protease activity. purified FXIa, Boc-Glu-Ala-Arg-AMC fluorogenic substrate. 220,000 tested, 0.14% active. inhibition, % at 5 µM. AID 798;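 active means inhibition of at least 40%; inactive means inhibition below 40%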;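 further: fluorescence of freed AMC excited at 355 nm; 0% = enzyme without compound and 100% = no enzyme blank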
hK5 inh – blocks human kallikrein 5 protease activity | AID 873 | 210,000 tested, 0.59% active | Q9Y337 | recombinant hK5, fluorogenic AMC substrate cleavage | inhibition, % at 5 µM;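 active means inhibition of 40% or more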;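 further: 0% = enzyme controls without compound and 100% = no-enzyme blanks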
Wee1 stabilizer – human Wee1 degradation inhibition, primary screen | P30291 | HeLa Luc-Wee1K328M stability, luciferase luminescence; 100% = proteasome inhibitor MG132 effect | reporter increase, % at 5 µM | 220,000 tested, 1.2% active;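 active means activation above the mean of all tested compounds plus 3 SD, set per screening run, cut at about 8.8% in these data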;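 further: cells exposed to compound for 20 h before luminescence read; 0% = DMSO alone and 100% = MG132 at 30 µM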
Thrombin inh – blocks human thrombin protease activity; P00734; alpha-thrombin, Boc-VPR-AMC fluorogenic substrate cleavage; inhibition, % at 5 µM; 220,000 tested, 0.26% active; AID 1046;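 active means inhibition at or above 40%; inactive means inhibition below 40%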;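 further: 0% = enzyme with no compound and 100% = wells without enzyme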
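signal = AMC fluorescence, 355/460 nm | material = human alpha-thrombin enzyme | control set = enzyme without compound as high, wells lacking enzyme as low | times = reaction at room temperature | read-out basis = percent inhibition scaled between no-compound controls and no-enzyme blanks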
Active calls of the source: *; · = no result shown. Shown are actives, neighbours in structure and some others; about 2.2% of the full set was active somewhere.

SMILES	FXIIa inh	FXIa inh	hK5 inh	Wee1 stabilizer	Thrombin inh
Cc1ccc(N2Cc3ccccc3C2=S)cc1	4	0	-6	10*	-9
COc1ccc2ncc(OC(C)=O)cc2c1	15	8	-21	4	40*
COc1cc2ccccc2cc1C(=O)NC(=S)Nc1cc(C(=O)O)ccc1C	99*	-1	-4	-2	-15
Cc1ccc(S(=O)(=O)N(Cc2ccccc2)c2ccccc2C(=O)NCc2ccco2)cc1	47*	-7	-3	0	-2
CC(C)(CNC(=O)COc1ccccc1Cc1ccccc1)N1CCOCC1	6	-1	0	-3	-7
O=C(NCCCc1ccccc1)N1CCOCC1	2	-3	·	4	-9
O=C(Cc1ccccc1[N+](=O)[O-])Nc1ccccc1C(=O)N1CCOCC1	8	-1	-2	3	-1
CC(=O)Nc1ccc(S(=O)(=O)NCCNc2ccccc2[N+](=O)[O-])cc1	99*	5	1	-3	0
COc1cc(/C=C/c2noc(-c3ccccc3O)n2)ccc1OC(C)=O	5	-2	-2	2	-2
COc1cccc(CNC(=O)CCC2CCCN(C(=O)c3cc(C4CC4)[nH]n3)C2)c1 (stereo not given)	10	12	·	2	-2
COCCn1cnnc1SCC(=O)Nc1sccc1C(N)=O	4	-1	-1	-1	-2
O/N=C(/CCc1ccccc1)c1ccc2c(c1)OCCO2	11	8	9	1	5
COc1ccccc1C1CC(c2ccc(Br)cc2)=NN1C(=O)c1cccnc1 (stereo not given)	9	1	-7	-2	-4
COc1ccccc1CNC(=O)c1cn(C)c2ccc(S(=O)(=O)N3CCCC3)cc2c1=O	6	-4	-6	0	45*
O=C1CN(CC(=O)N2CCOCC2)c2ccccc2O1	24	14	42*	1	11
Cc1cnc(C)c(N2CCN(Cc3nc(-c4ccccc4)no3)CC2)n1	4	-3	1	0	-6
O=C1CC(N2CCN(Cc3ccc(Cl)cc3)CC2)C(=O)N1CCc1ccccc1 (stereo not given)	41*	21	18	8	9
CCn1c(P(C)(=O)O)nc2cc(NC(=O)c3ccccc3Cl)ccc21	·	-3	-5	4	-9
Cn1c(=O)c(=O)n(C)c2cc(S(=O)(=O)N3CCOCC3)ccc21	12	-7	-6	12*	-4
O=C(O)CCCNc1ccc(S(=O)(=O)N2CCCCC2)cc1	5	-5	·	6	-6
CC1(C)CC(=O)C(C(=O)C2CCN(S(=O)(=O)c3ccccc3)CC2)C(=O)C1	10	10	5	0	3
O=C(CCNC(=O)c1ccccc1)OCC(=O)c1ccccc1	9	7	-5	1	1
O=C1NC(c2ccc3c(c2)OCO3)Nc2ccccc21 (stereo not given)	13	0	-19	11*	1
COc1cc(C(=O)N2CCC(O)(c3ccccc3)CC2)cc(OC)c1OC	-6	2	51*	2	12
Cn1nc(C(F)(F)F)c2cc(C(=O)Nc3ccc(C(F)(F)F)cc3)sc21	11	5	5	5	-1
SMILES	FXIIa inh	FXIa inh	hK5 inh	Wee1 stabilizer	Thrombin inh
COCCNC(=O)Cn1nc(C(F)(F)F)cc1C	11	13	44*	-3	104*
COC(=O)C1=C(C)N(Cc2cccnc2)C(=O)/C1=C\c1sccc1C	25	8	30	-2	1
Cc1ccc(S(=O)(=O)CCC(=O)OCc2ccc(Cl)cc2)cc1	29	16	53*	4	18
COc1ccc(-c2nc(SC)n(C(=O)c3ccco3)n2)cc1	24	18	29	3	80*
Cc1ccc(S(N)(=O)=O)cc1NC(=O)/C=C/c1ccc2c(c1)OCO2	9	-6	-3	0	-4
CCOC(=O)C1=NNC2(c3ccc(Cl)cc3)C(=O)N(c3ccc(C)cc3)C(=O)C12 (stereo not given)	10	8	-10	3	-14
CCOC(=O)c1cc(-c2ccccc2)sc1NC(=O)CN1C(=O)NC(CC)(c2ccccc2)C1=O (stereo not given)	18	16	40*	0	14
CC(C)Nc1nc(C#N)nc(NC(C)C)n1	6	2	97*	-2	102*
COc1ccc(S(=O)(=O)N2CCOCC2)cc1NC(=O)COC(=O)c1ccc(C)s1	0	-6	-14	0	73*
CCN(CC)CCCNCC(=O)Nc1ccc2c(c1)CCC2	3	-2	0	0	1
CCC(C)N(C)C1CCN(C(=S)Nc2cccc(SC)c2)CC1 (stereo not given)	4	-3	·	-3	-5
CC(=O)c1cccc(NC(=O)C(C)OC(=O)CNC(=O)c2ccc(C)s2)c1 (stereo not given)	8	3	-3	9.2*	2
CCn1ncc(C2=NOC(C(=O)NCc3ccccc3)C2)c1C (stereo not given)	16	2	45*	2	18
Cc1cc(-c2ccco2)n(CC(=O)O)n1	-3	-4	115*	4	-1
NC(=O)N(CCC(=O)O)c1ccccc1	12	4	-10	10*	3
O=C(c1ccccc1)N1CCN=C1SCc1ccc([N+](=O)[O-])cc1	9	1	0	0	-3
CCCn1c(=O)c(C(=O)NCc2ccncc2)c(O)c2ccccc21	13	-3	-3	-3	-4
Cc1cc(C(=O)Nc2ccc3c(c2)CCC3)c2ccccc2n1	4	-1	-4	-2	-5
CCCC(C)C(=O)Nc1ccc(F)c(Cl)c1 (stereo not given)	38	27	19	0	62*
COc1cc(C(=O)Nc2nc(-c3cccs3)cs2)cc(OC)c1OC	28	3	-8	0	73*
CC(C)(C)C1CCC(OC(=O)CN2CCCCC2)CC1 (stereo not given)	11	8	-1	-3	1
COCCN(CCOC)S(=O)(=O)c1ccc(C(=O)Nc2nnc(C3CC3)o2)cc1	16	-6	8	9.4*	4
Cc1cc(/C=C\c2ccccc2)nc2ccccc12	24	32	50*	-1	6
Nc1ccnn1Cc1ccncc1	2	-5	-4	0	-1
Cc1ccc(/C=c2\sc3nc(-c4ccccc4Br)nn3c2=O)o1	6	8	12	-2	104*
COC(=O)c1ccc(NC(=O)CSc2ccccc2)cc1	11	4	-19	1	0
C=CCNc1ncnc2sc(SC)nc12	3	-7	-1	10*	-4
